These results are taken from ChEMBL document CHEMBL1138910, “Racemic and chiral sulfoxides as potential prodrugs of 4-pyrone COX-2 inhibitors” (Bioorg Med Chem Lett, 2006).

Values after ≈ are worked out from the molar mass of the structure shown.

The target in data set [1] is T1, Prostaglandin G/H synthase 2 (Homo sapiens, UniProt P35354).
T1 sequence (P35354 whole entry): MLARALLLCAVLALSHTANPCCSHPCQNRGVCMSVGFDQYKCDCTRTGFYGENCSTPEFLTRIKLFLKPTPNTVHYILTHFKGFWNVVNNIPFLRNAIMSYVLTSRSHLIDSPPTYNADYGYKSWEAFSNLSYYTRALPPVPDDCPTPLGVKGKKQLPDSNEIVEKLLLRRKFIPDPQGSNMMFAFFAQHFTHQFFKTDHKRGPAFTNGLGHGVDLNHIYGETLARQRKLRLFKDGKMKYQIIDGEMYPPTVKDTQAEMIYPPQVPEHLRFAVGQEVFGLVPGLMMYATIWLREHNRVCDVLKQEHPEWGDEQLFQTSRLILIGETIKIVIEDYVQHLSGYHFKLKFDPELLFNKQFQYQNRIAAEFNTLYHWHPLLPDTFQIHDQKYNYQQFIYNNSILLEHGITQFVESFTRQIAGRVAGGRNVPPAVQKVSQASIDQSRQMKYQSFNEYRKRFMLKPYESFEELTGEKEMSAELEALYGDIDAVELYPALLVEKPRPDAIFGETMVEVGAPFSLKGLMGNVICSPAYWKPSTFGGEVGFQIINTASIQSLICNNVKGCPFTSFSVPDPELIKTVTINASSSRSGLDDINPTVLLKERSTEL
The data set can be described thus: Inhibition of COX2 in human whole blood. In kind it is tissue-based.

A short description of data set [2]: Metabolic stability in human liver microsomes at 5 uM after 30 min […]. In kind it is ADME, Microsome. The note with it: in the assay text read “37 degC” for “30 degC”, read-out: Stability. For orientation: Microsomes from liver hold many membrane-bound enzymes, among them those of drug oxidation.
Data set [3] is described as follows: Metabolic stability in rat liver microsomes at 5 uM after 30 min […]. Particulars: in the assay text read “37 degC” for “30 degC”, read-out: Stability. In kind it is ADME, Microsome.
Data set [4] is described as follows: Solubility in simulated gastric fluid at pH 1.8, 37 degC after 24 hrs. In kind it is physicochemical.
Data set [5] can be described thus: Solubility in PBS at pH 7.2, 37 degC after 24 hrs. In kind it is physicochemical.
For data set [6], the system named is Rattus norvegicus. The experiment in a line: Inhibition of adjuvant-induced arthritis in Wistar rat at 0.01 mg/kg, po. In kind it is functional. In a few lines:
(§1)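 Adjuvant-induced arthritis in male Wistar rats run as a therapeutic protocol. Compounds were given orally once daily for 7 days, starting on day 14 after arthritis induction. Paw edema was measured 24 h after the last dose. Results are reported as ED50 from four doses (six to eight animals per group) or as % inhibition at the stated dose.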

For data set [7], the species on record is Rattus norvegicus. The data set can be described thus: Inhibition of yeast-induced pyresis in Wistar rat. The data set is classed as functional. The procedure, abridged: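 Yeast-induced pyresis in rats, an acute therapeutic protocol with a single oral dose. Temperature was measured at 1 h intervals from 1 to 5 h after dosing. ED50 was derived from four doses with six to eight animals per group.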

The nature of data set [8]: Cmax in Wistar rat at 1 mg/kg, po. The note with it: in vivo. In kind it is ADME, organism-based. More on the design: dose 1 mg/kg, route oral.
A short description of data set [9]: Tmax in Wistar rat at 1 mg/kg, po. The data set is classed as ADME, organism-based. More on the design: dose 1 mg/kg, route oral. The note with it: in vivo.
Data set [10] is described as follows: AUC in Wistar rat at 1 mg/kg, po. In kind it is ADME, organism-based. Also noted: dose 1 mg/kg, route oral. Particulars: plasma.
In data set [11] the test system is Rattus norvegicus. The data set can be described thus: Inhibition of adjuvant-induced arthritis in Wistar rat at 0.1 mg/kg, po. In kind it is functional. The procedure, abridged: as §1
Data set [12] relates to Rattus norvegicus. The data set can be described thus: Activity against adjuvant-induced arthritis in po dosed Wistar rat. In kind it is functional, organism-based. In a few lines: as §1
Data set [13] deals with Rattus norvegicus. The data set can be described thus: Cmax in Wistar rat after administration as its prodrug at 1 mg/kg, po. The note with it: in vivo. More on the design: dose 1 mg/kg, route oral. The data set is classed as ADME, organism-based.
The subject of data set [14] is Rattus norvegicus. The experiment in a line: Tmax in Wistar rat after administration as its prodrug at 1 mg/kg, po. In kind it is ADME, organism-based. Also noted: dose 1 mg/kg, route oral. The note with it: in vivo.
For data set [15], the system named is Rattus norvegicus. The data set can be described thus: AUC in Wistar rat after administration as its prodrug at 1 mg/kg, po. The data set is classed as ADME, organism-based, Plasma. Also noted: dose 1 mg/kg, route oral. Particulars: in vivo.
In data set [16] the test system is Rattus norvegicus. The data set can be described thus: Ratio AUC for prodrug to the parent compound in Wistar rat at 1 mg/kg, po. The data set is classed as ADME, organism-based. Also noted: dose 1 mg/kg, route oral. The note with it: in vivo.

As a reminder, the IC50 is the concentration at which inhibition is half-maximal. A lower IC50 goes with greater potency. In turn, `Cc1cc(=O)c(Oc2ccc(Br)cc2F)c(-c2ccc([S@+](C)[O-])cc2)o1` gave an IC50 in data set [1] of 200 nM. Further, the remaining at 0.5 h, 5 µM in [2] amounted to 42%; in data set [3], 80%.
Turning to `Cc1cc(=O)c(Oc2ccc(Cl)cc2F)c(-c2ccc([S@+](C)[O-])cc2)o1`, the figures for the remaining at 0.5 h, 5 µM in data set [2] and in [3] were 41% and 67%, respectively.
One may read the solubility as the dissolved amount per volume that the medium holds. The low end stands for little dissolved substance, the high end for much dissolved substance. The term inhibition in vivo denotes the drop in the measured response relative to a control, in per cent. For orientation: ED50 means the dose that gives a 50% effect, or the effect in half of the subjects. High values mean weaker potency, low ones greater potency. The term Cmax denotes the maximum level reached in the sampled fluid or tissue. What is called Tmax is the time from dosing to the highest level. One may read the AUC as the area under the concentration-time curve, a measure of exposure. With `Cc1cc(=O)c(Oc2ccc(Br)cc2F)c(-c2ccc([S+](C)[O-])cc2)o1` (configuration not stated), the remaining at 0.5 h, 5 µM in data set [2] was 64%; in [3], 77%. In addition, the solubility at 24 h in data set [4] was 31 µg/mL (≈ 70.9 µM); in data set [5], 15 µg/mL (≈ 34.3 µM). In addition, the inhibition in vivo at 0.01 mg/kg in the data set on Rattus norvegicus [6] worked out at 58%. It took a dose of 2.8 mg/kg to reach the 50% effect level in the data set filed under Rattus norvegicus [7] (ED50). The molecule also returned a Cmax in data set [8] of 37 ng/mL. For the same molecule, the Tmax in data set [9] is 0.3 h. Further, in data set [10], the AUC turned out to be 43 ng·h/mL.
`Cc1cc(=O)c(Oc2ccc(Cl)cc2F)c(-c2ccc(S(C)(=O)=O)cc2)o1`: the remaining at 0.5 h, 5 µM in [2] turned out to be 6%; in data set [3], 27%. Also, the results for the solubility at 24 h in data set [4] and in data set [5] were 18 µg/mL (≈ 44 µM) and 5 µg/mL (≈ 12.2 µM), respectively. Moreover, the inhibition in vivo at 0.1 mg/kg in the data set with Rattus norvegicus [11] amounted to 63%. In the data set filed under Rattus norvegicus [7], this molecule had an ED50 of 0.8 mg/kg.
`Cc1cc(=O)c(Oc2ccc(F)cc2F)c(-c2ccc([S+](C)[O-])cc2)o1` (configuration not stated) registered an IC50 in data set [1] of 920 nM. For the same molecule, the remaining at 0.5 h, 5 µM in data set [2] stood at 24%; in data set [3], 54%. In addition, the solubility at 24 h in data set [4] is 527 µg/mL (≈ 1400 µM); in [5], 150 µg/mL (≈ 399 µM). Besides, in the data set with Rattus norvegicus [11], the inhibition in vivo at 0.1 mg/kg came out at 59%. This molecule had an ED50 in the data set listed under Rattus norvegicus [7] of 1.3 mg/kg. Further, the Cmax in data set [8] is 1310 ng/mL. Besides, the Tmax in data set [9] stood at 0.3 h. In data set [10], this molecule showed an AUC of 1310 ng·h/mL.
`Cc1cc(=O)c(Oc2ccc(F)cc2F)c(-c2ccc([S@+](C)[O-])cc2)o1` yielded an IC50 in [1] of 270 nM. The remaining at 0.5 h, 5 µM was determined as 17% in data set [2] and 38% in [3].
Turning to `Cc1cc(=O)c(Oc2ccc(Br)cc2F)c(-c2ccc([S@@+](C)[O-])cc2)o1`, the IC50 in data set [1] amounted to 1580 nM. Besides, the remaining at 0.5 h, 5 µM in [2] came out at 62%; in data set [3], 93%.
As for `Cc1cc(=O)c(Oc2ccc(Cl)cc2F)c(-c2ccc([S+](C)[O-])cc2)o1` (configuration not stated), the remaining at 0.5 h, 5 µM amounted to 57% in [2] and 86% in data set [3]. In addition, the solubility at 24 h in data set [4] was 70 µg/mL (≈ 178 µM); in data set [5] it was 37 µg/mL (≈ 94.2 µM). In addition, the inhibition in vivo at 0.1 mg/kg in the data set with Rattus norvegicus [11] was determined as 56%. The ED50 in the data set listed under Rattus norvegicus [7] amounted to 2.3 mg/kg.
`Cc1ccc(-c2ncc(Cl)cc2-c2ccc(S(C)(=O)=O)cc2)cn1` [ETORICOXIB]: the EC50 with Rattus norvegicus [12] was found to be 0.44 mg/kg. The ED50 in the data set listed under Rattus norvegicus [7] came to 1 mg/kg.
In the case of `Cc1cc(=O)c(Oc2ccc(Br)cc2F)c(-c2ccc(S(C)(=O)=O)cc2)o1`, the remaining at 0.5 h, 5 µM in data set [2] is 12%; in data set [3], 34%. In addition, the solubility at 24 h was 4 µg/mL (≈ 8.82 µM) in [4] and 1 µg/mL (≈ 2.21 µM) in data set [5]. For the same molecule, the inhibition in vivo at 0.01 mg/kg in the data set on Rattus norvegicus [6] came to 60%. Also, in the data set filed under Rattus norvegicus [7], the ED50 was 3.2 mg/kg. Further, the Cmax in data set [8] turned out to be 177 ng/mL; in the data set on Rattus norvegicus [13] it was 243 ng/mL. The Tmax stood at 2.2 h in data set [9] and 1.5 h in the data set with Rattus norvegicus [14]. The figures for the AUC (in data set [10]; in the data set on Rattus norvegicus [15]) were 1270 ng·h/mL and 1125 ng·h/mL, respectively. The “Ratio AUC” value with Rattus norvegicus [16] worked out at 28.
Consider `Cc1cc(=O)c(Oc2ccc(F)cc2F)c(-c2ccc(S(C)(=O)=O)cc2)o1`, for which the results for the remaining at 0.5 h, 5 µM in data set [2] and in data set [3] were 2% and 26%, respectively. Besides, the solubility at 24 h in data set [4] is 9 µg/mL (≈ 22.9 µM); in [5], 7 µg/mL (≈ 17.8 µM). Besides, in the data set with Rattus norvegicus [11], the inhibition in vivo at 0.1 mg/kg amounted to 68%. The 50% effect level in the data set filed under Rattus norvegicus [7] (ED50) was put at a dose of 0.7 mg/kg. Further, the Cmax was 1510 ng/mL in data set [8] and 2959 ng/mL in the data set with Rattus norvegicus [13]. In addition, the Tmax in data set [9] was found to be 1 h; in the data set on Rattus norvegicus [14], 2.3 h. The AUC in data set [10] was 9220 ng·h/mL; with Rattus norvegicus [15] it was 18646 ng·h/mL. For the same molecule, in the data set on Rattus norvegicus [16], the “Ratio AUC” value was determined as 14.
Consider `CS(=O)(=O)c1ccc(C2=C(c3ccccc3)C(=O)OC2)cc1` [ROFECOXIB], for which, in the data set with Rattus norvegicus [12], the EC50 worked out at 0.3 mg/kg. This molecule also displayed an ED50 in the data set filed under Rattus norvegicus [7] of 0.9 mg/kg.
On to `Cc1cc(=O)c(Oc2ccc(Cl)cc2F)c(-c2ccc([S@@+](C)[O-])cc2)o1`, for which the remaining at 0.5 h, 5 µM in data set [2] worked out at 48%; in data set [3] it was 87%.
In data set [1], `Cc1cc(=O)c(Oc2ccc(F)cc2F)c(-c2ccc([S@@+](C)[O-])cc2)o1` showed an IC50 of 2100 nM. The values for the remaining at 0.5 h, 5 µM in data set [2] and in data set [3] were 20% and 55%, respectively.
